Experimental data reported in article PMC10582678 (Clinical and Translational Science, 2023).

Experiments:
[1] = Preclinical safety in rats; format: in vivo; conditions: stated in introduction
[2] = Plasma pharmacokinetics, single ascending dose; format: in vivo, human; conditions: for CL/F / AUC(0-t): mean ± SD; for T last: median (min, max); for Tmax / half-life / AUC(0-inf) / MRT / Vd/F / AUC(0-t) / Cmax: human, plasma; for Tmax / half-life / AUC(0-inf) / MRT / Vd/F / AUC(0-t): oral; for Cmax: po
Summary of the method: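 Healthy subjects received single oral doses under fasting conditions: 100 mg (three subjects), or 200, 400, 600 or 800 mg in cohorts of eight randomized 6 active:2 placebo, double-blind. Plasma drug was quantified by validated HPLC-tandem accurate mass spectrometry with a calibration range of 5.00–5000 ng/mL. Cmax, Tmax, AUC, t1/2, CL/F, Vz/F and MRT were derived by noncompartmental analysis and reported as mean ± SD (%CV) or median.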

BTK = BTK (Homo sapiens, UniProt Q06187); test: BTK receptor occupancy in peripheral blood monocytes; format: in vivo
BTK, sequence (Q06187 whole entry): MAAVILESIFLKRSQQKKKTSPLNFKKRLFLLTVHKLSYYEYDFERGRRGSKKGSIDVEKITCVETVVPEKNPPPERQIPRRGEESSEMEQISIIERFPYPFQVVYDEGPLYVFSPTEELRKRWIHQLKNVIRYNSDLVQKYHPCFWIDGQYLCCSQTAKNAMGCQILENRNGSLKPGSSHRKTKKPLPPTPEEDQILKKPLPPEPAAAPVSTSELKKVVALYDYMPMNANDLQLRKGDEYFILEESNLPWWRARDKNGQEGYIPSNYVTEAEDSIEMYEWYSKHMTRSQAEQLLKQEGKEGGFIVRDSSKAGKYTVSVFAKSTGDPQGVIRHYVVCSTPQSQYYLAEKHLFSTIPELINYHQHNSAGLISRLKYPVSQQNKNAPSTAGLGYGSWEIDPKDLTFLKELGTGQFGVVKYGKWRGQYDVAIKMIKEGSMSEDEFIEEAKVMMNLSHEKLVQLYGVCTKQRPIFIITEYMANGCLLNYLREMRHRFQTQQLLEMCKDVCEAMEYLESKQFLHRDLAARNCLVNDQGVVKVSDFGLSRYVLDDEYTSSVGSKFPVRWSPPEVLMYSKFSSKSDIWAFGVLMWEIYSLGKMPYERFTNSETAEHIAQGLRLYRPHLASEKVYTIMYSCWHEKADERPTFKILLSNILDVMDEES
Summary of the method: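 Peripheral blood was sampled from healthy adult Chinese subjects given oral test compound or placebo. In the multiple-dose part, samples were taken at 0, 12, 24 and 168 h after the first dose (day 1) and at 0 and 12 h after the last dose (day 10). In the food-effect part, samples were taken at 0, 12, 24 and 120 h postdose. BTK occupancy was measured by validated ELISA (sensitivity 1.784 ng/mL). Negative placebo values were set to 0.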

[3] = Safety, adverse events, food effect study; format: in vivo, human; conditions: for AEs / Increased blood triglycerides / Abdominal discomfort / Constipation / Decreased leukocyte count / Decreased lymphocyte count / Decreased neutrophil count / Dermatitis allergic / Dyspepsia / Increased ALT / Increased AST / Increased blood bilirubin / Increased blood cholesterol / Increased blood creatinine / Lethargy / Mouth ulceration / Oropharyngeal pain / Sinus arrythmia / Treatment discontinuation due to AEs / Upper respiratory tract infection: Food effect 600 mg, n (%)
Summary of the method: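 Safety was monitored by vital signs, clinical laboratory tests, physical examination, 12-lead ECG, AEs and SAEs. AEs were coded with MedDRA 23.1 and graded by CTCAE 5.0. Subjects were discharged 6 days after the last dose, with a follow-up visit 8–14 days after the last dose. The safety set comprised randomized subjects who received active drug or placebo and had post-dose safety data.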

[4] = system: EGFR, ITK, Lck, SRC, LYN, and JAK3; test: Selectivity for BTK over other kinases; format: biochemical; conditions: stated in introduction

Q: What does the source list for `N#CN1C[C@H](n2nc(-c3ccc(Oc4ccc(Cl)cn4)cc3)c(C(N)=O)c2N)CCC12CC2` [SN1011, 5-amino-3-(4-((5-chloro-2-pyridinyl)oxy)phenyl)-1-((6R)-4-cyano-4-azaspiro[2.5]octan-6-yl)-1H-pyrazole-4-carboxamide]?
A: safety profile [1]: acceptable safety profile; CL/F ([2]; SAD 100 mg): 49.6 ± 13.9 (28%) L/h; T last ([2]; SAD 100 mg): 48.0 (48.0, 72.0) h; CL/F ([2]; SAD 200 mg): 44.8 ± 15.3 (34%) L/h; T last ([2]; SAD 200 mg): 72.0 (48.0, 96.0) h; CL/F ([2]; SAD 400 mg): 36.5 ± 9.1 (25%) L/h; T last ([2]; SAD 400 mg): 96.0 (72.0, 144.0) h; CL/F ([2]; SAD 600 mg): 43.4 ± 19.5 (45%) L/h; T last ([2]; SAD 600 mg): 108.0 (72.0, 144.0) h; CL/F ([2]; SAD 800 mg): 44.8 ± 22.3 (50%) L/h; T last ([2]; SAD 800 mg): 132.0 (120.0, 144.1) h; Tmax [2]: 3 to 5 h; half-life [2]: 15.5 to 21.8 h; AUC(0-inf) ([2]; 100 mg): 2110 ± 525 ng·h/mL; MRT ([2]; 100 mg): 26.4 ± 1.7 h; Tmax ([2]; 100 mg): 4 h; Vd/F ([2]; 100 mg): 1210 ± 497 L; half-life ([2]; 100 mg): 16.5 ± 2.1 h; AUC(0-t) ([2]; 100 mg, AUC0-24, SAD 100 mg): 1240 ± 339 ng·h/mL; AUC(0-t) ([2]; 100 mg, AUC0-t, SAD 100 mg): 1880 ± 523 ng·h/mL; AUC(0-inf) ([2]; 200 mg): 4920 ± 1710 ng·h/mL; MRT ([2]; 200 mg): 22.9 ± 4 h; Tmax ([2]; 200 mg): 3 h; Vd/F ([2]; 200 mg): 989 ± 293 L; half-life ([2]; 200 mg): 15.5 ± 2.4 h; AUC(0-t) ([2]; 200 mg, AUC0-24, SAD 200 mg): 3210 ± 1190 ng·h/mL; AUC(0-t) ([2]; 200 mg, AUC0-t, SAD 200 mg): 4700 ± 1730 ng·h/mL; AUC(0-inf) ([2]; 400 mg): 11600 ng·h/mL; MRT ([2]; 400 mg): 29.4 ± 9.9 h; Tmax ([2]; 400 mg): 3.5 h; Vd/F ([2]; 400 mg): 997 ± 350 L; half-life ([2]; 400 mg): 19.3 ± 6.5 h; AUC(0-t) ([2]; 400 mg, AUC0-24, SAD 400 mg): 6510 ± 1960 ng·h/mL; AUC(0-t) ([2]; 400 mg, AUC0-t, SAD 400 mg): 11300 ng·h/mL; AUC(0-inf) ([2]; 600 mg): 16800 ng·h/mL; MRT ([2]; 600 mg): 28.7 ± 8.5 h; Tmax ([2]; 600 mg): 4 h; Vd/F ([2]; 600 mg): 1060 ± 227 L; half-life ([2]; 600 mg): 19.1 ± 6.4 h; AUC(0-t) ([2]; 600 mg, AUC0-24, SAD 600 mg): 9100 ± 3420 ng·h/mL; AUC(0-t) ([2]; 600 mg, AUC0-t, SAD 600 mg): 16400 ng·h/mL; AUC(0-inf) ([2]; 800 mg): 22300 ng·h/mL; MRT ([2]; 800 mg): 31.1 ± 6.3 h; Tmax ([2]; 800 mg): 5 h; Vd/F ([2]; 800 mg): 1400 ± 760 L; half-life ([2]; 800 mg): 21.8 ± 4.1 h; AUC(0-t) ([2]; 800 mg, AUC0-24, SAD 800 mg): 11500 ng·h/mL; AUC(0-t) ([2]; 800 mg, AUC0-t, SAD 800 mg): 21900 ng·h/mL; Cmax ([2]; 100 mg): 84.2 ± 16.4 ng/mL; Cmax ([2]; 200 mg): 293 ± 132 ng/mL; Cmax ([2]; 400 mg): 487 ± 221 ng/mL; Cmax ([2]; 600 mg): 674 ± 259 ng/mL; Cmax ([2]; 800 mg): 779 ± 405 ng/mL; BTK receptor occupancy (BTK; MAD groups, 10 days of continuous q.d. administration of 400 and 600 mg): above 80%; BTK receptor occupancy (BTK; over 24 h after single administration of 600 mg, fasted and fed states): above 83%; AEs ([3]; Total N = 12): 7 (58.3); Increased blood triglycerides ([3]; Total N = 12): 5 (41.7); AEs ([3]; column Fasted-Fed): 5 (41.7); Abdominal discomfort ([3]; column Fasted-Fed): 0; Constipation ([3]; column Fasted-Fed): 0; Decreased leukocyte count ([3]; column Fasted-Fed): 0; Decreased lymphocyte count ([3]; column Fasted-Fed): 0; Decreased neutrophil count ([3]; column Fasted-Fed): 0; Dermatitis allergic ([3]; column Fasted-Fed): 0; Dyspepsia ([3]; column Fasted-Fed): 0; Increased ALT ([3]; column Fasted-Fed): 0; Increased AST ([3]; column Fasted-Fed): 0; Increased blood bilirubin ([3]; column Fasted-Fed): 0; Increased blood cholesterol ([3]; column Fasted-Fed): 0; Increased blood creatinine ([3]; column Fasted-Fed): 0; Increased blood triglycerides ([3]; column Fasted-Fed): 4 (33.3); Lethargy ([3]; column Fasted-Fed): 0; Mouth ulceration ([3]; column Fasted-Fed): 0; Oropharyngeal pain ([3]; column Fasted-Fed): 0; Sinus arrythmia ([3]; column Fasted-Fed): 0; Treatment discontinuation due to AEs ([3]; column Fasted-Fed): 1 (8.3); Upper respiratory tract infection ([3]; column Fasted-Fed): 0; AEs ([3]; column Fed-Fasted): 2 (18.2); Abdominal discomfort ([3]; column Fed-Fasted): 0; Constipation ([3]; column Fed-Fasted): 0; Decreased leukocyte count ([3]; column Fed-Fasted): 0; Decreased lymphocyte count ([3]; column Fed-Fasted): 0; Decreased neutrophil count ([3]; column Fed-Fasted): 0; Dermatitis allergic ([3]; column Fed-Fasted): 0; Dyspepsia ([3]; column Fed-Fasted): 0; Increased ALT ([3]; column Fed-Fasted): 0; Increased AST ([3]; column Fed-Fasted): 0; Increased blood bilirubin ([3]; column Fed-Fasted): 1 (9.1); Increased blood cholesterol ([3]; column Fed-Fasted): 0; Increased blood creatinine ([3]; column Fed-Fasted): 0; Increased blood triglycerides ([3]; column Fed-Fasted): 1 (9.1); Lethargy ([3]; column Fed-Fasted): 0; Mouth ulceration ([3]; column Fed-Fasted): 0; Oropharyngeal pain ([3]; column Fed-Fasted): 0; Sinus arrythmia ([3]; column Fed-Fasted): 0; Treatment discontinuation due to AEs ([3]; column Fed-Fasted): 0; Upper respiratory tract infection ([3]; column Fed-Fasted): 0; subjects who experienced AEs ([3]; food effect study, 12 subjects, 600 mg): 58.3%; subjects with AE leading to study discontinuation ([3]; food effect study, 12 subjects, increased triglycerides, grade 3): 8.3%; selectivity for BTK over other kinases [4]: 700 fold
